According to ChEMBL document CHEMBL1125337, “Synthesis and antibacterial activity of a series of basic amides of teicoplanin and deglucoteicoplanin with polyamines” (J Med Chem, 1992):
In brackets after ≈: the same amount, converted by molar mass.

How the values were obtained:
Proteus vulgaris = experiment: Minimum inhibitory concentration against Proteus vulgaris ATCC 881; format: functional
Method in brief: (§1)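 MIC (µg/mL) by microbroth dilution in Iso-Sensitest broth; final inoculum 10^4 cfu/mL; 24 h at 37 °C in air.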

Staphylococcus aureus = experiment: Minimum inhibitory concentration against Staphylococcus aureus L 165; format: functional; method in brief: as §1
Streptococcus pneumoniae = experiment: Minimum inhibitory concentration against Streptococcus pneumoniae L 44; format: functional
Method in brief: (§2)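 MIC (µg/mL) by microbroth dilution in Todd-Hewitt broth, final inoculum 10^4 cfu/mL, incubated 24 h at 37 °C in air.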

Streptococcus pyogenes [1] = experiment: Minimum inhibitory concentration of compound was determined against Streptococcus pyogenes L 49 in mouse; format: functional
Escherichia coli [2] = experiment: Minimum inhibitory concentration against Escherichia coli L 47; format: functional; method in brief: as §1
[3] = system: Staphylococcus haemolyticus; experiment: Minimum inhibitory concentration against Staphylococcus haemolyticus L 602; format: functional; method in brief: as §1
Streptococcus pyogenes [4] = experiment: Minimum inhibitory concentration against Streptococcus pyogenes L 49; format: functional; method in brief: as §2
[5] = system: Staphylococcus epidermidis; experiment: Minimum inhibitory concentration against Staphylococcus epidermidis ATCC 12228; format: functional; method in brief: as §1
Enterococcus faecalis = experiment: Minimum inhibitory concentration against Enterococcus faecalis ATCC 7080; format: functional
Method in brief: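 Microbroth dilution MIC (µg/mL), final inoculum 10^4 cfu/mL, incubated 24 h at 37 °C in air.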

Pseudomonas aeruginosa = experiment: Minimum inhibitory concentration against Pseudomonas aeruginosa ATCC 10145; format: functional; method in brief: as §1
Streptococcus pyogenes [6] = experiment: Efficacy of compound administered subcutaneously against Streptococcus pyogenes L 49 Septicemia in mouse; format: functional; conditions: sc
Method in brief: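 Mice were infected intraperitoneally with about 10^5 Strep. pyogenes L 49 cells, about 100 times the 50% lethal dose. Groups of 5–8 mice were treated once right after challenge, by the route stated in the line. ED50 (mg/kg) was derived from percentage survival at each dose on day 7 (Spearman-Kärber).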

[7] = Association constant to Ac2-L-Lys-D-Ala-D-Ala determined at pH 9; Value ranges from 5E4-7.5E4
Escherichia coli [8] = experiment: Efficacy of compound administered intravenously against Escherichia coli L47 Septicemia in mouse; format: functional; conditions: iv
Method in brief: (§3)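 Mouse septicemia from intraperitoneal injection of about 10^4 cells of E. coli L 47, about 100 times the 50% lethal dose. Groups of five to eight mice each got a single dose immediately after infection, by the route stated in the line. ED50 in mg/kg was calculated from percent survivors at each dose on day 7 (Spearman-Kärber).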

Escherichia coli [9] = experiment: Efficacy of compound administered subcutaneously against Escherichia coli L47 Septicemia in mouse; format: functional; conditions: sc; method in brief: as §3
Mus musculus = species on record: Mus musculus; experiment: Number of survivors mouse to that of treated with compound; 7 out of 8 survived; format: functional

SMILES	MIC (Proteus vulgaris)	MIC (Staphylococcus aureus)	MIC (Streptococcus pneumoniae)	MIC (Streptococcus pyogenes [1])	MIC (Escherichia coli [2])	MIC [3]	MIC (Streptococcus pyogenes [4])	MIC [5]	MIC (Enterococcus faecalis)	MIC (Pseudomonas aeruginosa)	ED50 (Streptococcus pyogenes [6])	Ka [7]	ED50 (Escherichia coli [8])	ED50 (Escherichia coli [9])	Survivors (Mus musculus)
NCCN(CCN)CCNC(=O)[C@H]1NC(=O)[C@H]2NC(=O)[C@H](NC(=O)[C@@H]3NC(=O)[C@H]4NC(=O)[C@@H](Cc5ccc(c(Cl)c5)Oc5cc3cc(c5O)Oc3ccc(cc3Cl)[C@H]2O)NC(=O)[C@H](N)c2ccc(O)c(c2)Oc2cc(O)cc4c2)c2ccc(O)c(c2)-c2c(O)cc(O)cc21	32 µg/mL (≈ 24.1 µM)	0.063 µg/mL (≈ 0.0475 µM)	0.125 µg/mL (≈ 0.0942 µM)	0.06 µg/mL (≈ 0.0452 µM)	1 µg/mL (≈ 0.753 µM)	0.063 µg/mL (≈ 0.0475 µM)	0.063 µg/mL (≈ 0.0475 µM)	0.016 µg/mL (≈ 0.0121 µM)	0.125 µg/mL (≈ 0.0942 µM)	8 µg/mL (≈ 6.03 µM)	1.25 mg/kg	75000 M⁻¹	–	–	–
NCCCN(CCCN)CCCNC(=O)[C@H]1NC(=O)[C@H]2NC(=O)[C@H](NC(=O)[C@@H]3NC(=O)[C@H]4NC(=O)[C@@H](Cc5ccc(c(Cl)c5)Oc5cc3cc(c5O)Oc3ccc(cc3Cl)[C@H]2O)NC(=O)[C@H](N)c2ccc(O)c(c2)Oc2cc(O)cc4c2)c2ccc(O)c(c2)-c2c(O)cc(O)cc21	128 µg/mL (≈ 93.5 µM)	0.125 µg/mL (≈ 0.0913 µM)	0.125 µg/mL (≈ 0.0913 µM)	0.06 µg/mL (≈ 0.0438 µM)	1 µg/mL (≈ 0.73 µM)	0.063 µg/mL (≈ 0.046 µM)	0.063 µg/mL (≈ 0.046 µM)	0.008 µg/mL (≈ 0.00584 µM)	0.125 µg/mL (≈ 0.0913 µM)	8 µg/mL (≈ 5.84 µM)	0.72 mg/kg	–	< 40 mg/kg	40 mg/kg	7
NCCNCCNC(=O)[C@H]1NC(=O)[C@H]2NC(=O)[C@H](NC(=O)[C@@H]3NC(=O)[C@H]4NC(=O)[C@@H](Cc5ccc(c(Cl)c5)Oc5cc3cc(c5O)Oc3ccc(cc3Cl)[C@H]2O)NC(=O)[C@H](N)c2ccc(O)c(c2)Oc2cc(O)cc4c2)c2ccc(O)c(c2)-c2c(O)cc(O)cc21	64 µg/mL (≈ 49.8 µM)	0.063 µg/mL (≈ 0.0491 µM)	0.125 µg/mL (≈ 0.0973 µM)	–	8 µg/mL (≈ 6.23 µM)	0.125 µg/mL (≈ 0.0973 µM)	0.125 µg/mL (≈ 0.0973 µM)	0.063 µg/mL (≈ 0.0491 µM)	0.125 µg/mL (≈ 0.0973 µM)	64 µg/mL (≈ 49.8 µM)	–	75000 M⁻¹	–	–	–
NCCCNCCCCNCCCNC(=O)[C@H]1NC(=O)[C@H]2NC(=O)[C@H](NC(=O)[C@@H]3NC(=O)[C@H]4NC(=O)[C@@H](Cc5ccc(c(Cl)c5)Oc5cc3cc(c5O)Oc3ccc(cc3Cl)[C@H]2O)NC(=O)[C@H](N)c2ccc(O)c(c2)Oc2cc(O)cc4c2)c2ccc(O)c(c2)-c2c(O)cc(O)cc21	64 µg/mL (≈ 46.3 µM)	0.063 µg/mL (≈ 0.0455 µM)	0.125 µg/mL (≈ 0.0904 µM)	0.06 µg/mL (≈ 0.0434 µM)	2 µg/mL (≈ 1.45 µM)	0.125 µg/mL (≈ 0.0904 µM)	0.063 µg/mL (≈ 0.0455 µM)	0.063 µg/mL (≈ 0.0455 µM)	0.125 µg/mL (≈ 0.0904 µM)	8 µg/mL (≈ 5.78 µM)	0.41 mg/kg	75000 M⁻¹	–	–	–
